The target of data set [1] is T1, Dipeptidyl peptidase 4 (Homo sapiens, UniProt P27487). The data set is described as follows: Inhibition of CD26-catalyzed GlyPro-pNA hydrolysis.
For data set [2], the target named is T1, Dipeptidyl peptidase 4. The data set can be described thus: Conversion of prodrug to parent drug NAP-TSAO-T catalyzed by CD26 after 1 hr. Type of data set: ADME. Also noted: concentration or dose not given beside the values.
The target of data set [3] is T1, Dipeptidyl peptidase 4. The data set is described as follows: Conversion of prodrug to parent drug NAP-TSAO-T catalyzed by CD26 after 24 hrs. In kind it is ADME. On the set-up: concentration or dose not given beside the values.
The target of data set [4] is T1, Dipeptidyl peptidase 4. The data set can be described thus: Conversion of prodrug to parent drug NAP-TSAO-T catalyzed by CD26 after 4 hrs. In kind it is ADME. On the set-up: concentration or dose not given beside the values.
Data set [5] is filed under the species Bos taurus. The data set is described as follows: Inhibition of bovine serum-catalyzed prodrug Val-Pro-NAP-TSAO-T conversion to parent drug NAP-TSAO-T. The note with it: cattle. In kind it is organism-based.
The species named for data set [6] is Homo sapiens. The data set is described as follows: Inhibition of human serum-catalyzed prodrug Val-Pro-NAP-TSAO-T conversion to parent drug NAP-TSAO-T. Type of data set: organism-based.
The subject of data set [7] is CCRF-CEM. The data set is described as follows: Antiviral activity against HIV2 assessed as inhibition of HIV2-induced cytopathicity in CEM cells. Type of data set: functional, cell-based. The method, boiled down: (§1)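 CEM and MT-4 cell cultures infected with HIV-1 or HIV-2, with compounds diluted into culture medium from DMSO stocks. Antiviral activity is read at day 4 post-infection and reported as EC50.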
On the technique in general: Cytopathic effects are the visible damage that an infection or toxin causes in cultured cells.

In data set [8] the test system is MT4. The data set is described as follows: Antiviral activity against HIV2 assessed as inhibition of HIV2-induced cytopathicity in MT4 cells. Type of data set: functional, cell-based. A digest of the protocol:
as §1

The target in data set [9] is Human immunodeficiency virus type 1 reverse transcriptase (Human immunodeficiency virus 1, UniProt Q72547). The data set is described as follows: Inhibition of recombinant HIV1 reverse transcriptase.
Data set [10] deals with MT4. The data set can be described thus: Antiviral activity against HIV1 assessed as inhibition of HIV1-induced cytopathicity in MT4 cells. In kind it is functional, cell-based. The settings on record: Homo sapiens. A digest of the protocol:
as §1

For data set [11], the system named is CCRF-CEM. The data set can be described thus: Antiviral activity against HIV1 assessed as inhibition of HIV1-induced cytopathicity in CEM cells. The note with it: Homo sapiens. In kind it is functional, cell-based. The method, boiled down:
as §1

The test system of data set [12] is CCRF-CEM. The data set is described as follows: Antiproliferative activity against human CEM cell line. In kind it is functional. The method, boiled down: (§2)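 Cytostatic assay: compounds made up as DMSO stocks and diluted in culture medium. CC50 is the concentration that inhibits MT-4 or CEM cell proliferation by 50%.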
Data set [13] deals with MT4. The data set can be described thus: Antiproliferative activity against human MT4 cell line. In kind it is functional. The method, boiled down:
as §2

Data set [14] has as its target T2, CD26 (Dipeptidyl peptidase 4) (Homo sapiens, UniProt P27487). The data set is described as follows: Inhibition of CD26-catalyzed GlyPro-pNA hydrolysis at 20 uM. The settings on record: CD26 (dipeptidyl peptidase 4) enzyme, probe GlyPro-pNA.
The species entered for data set [15] is Homo sapiens. The data set can be described thus: Conversion of prodrug to parent drug NAP-TSAO-T catalyzed by 2.5% human serum after 6 hrs. In kind it is ADME, organism-based. The method, boiled down:
(§3)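 Prodrug at 50 µM incubated at 37 °C with human or bovine serum diluted in PBS (5, 2.5, 1 or 0.5%). Samples are quenched in cold methanol and centrifuged, and the supernatant is run on reverse-phase RP-8 HPLC (phosphate/heptanesulfonate pH 3.2–acetonitrile gradient). Parent compound formed is quantified at 3, 6 or 24 h.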

The target in data set [16] is T2, CD26 (Dipeptidyl peptidase 4). The data set can be described thus: Inhibition of CD26-catalyzed GlyPro-pNA hydrolysis at 100 uM. The note with it: CD26 (dipeptidyl peptidase 4) enzyme, probe GlyPro-pNA.
For data set [17], the species on record is Bos taurus. The data set can be described thus: Conversion of prodrug to parent drug NAP-TSAO-T catalyzed by bovin serum after 6 hrs. In kind it is ADME, organism-based. The settings on record: cattle. The method, boiled down: as §3
The species named for data set [18] is Bos taurus. The data set can be described thus: Conversion of prodrug to parent drug NAP-TSAO-T catalyzed by bovin serum after 24 hrs. Type of data set: ADME, organism-based. The note with it: cattle. A digest of the protocol:
as §3

For data set [19], the species on record is Homo sapiens. The data set is described as follows: Conversion of prodrug to parent drug NAP-TSAO-T catalyzed by 2.5% human serum after 3 hrs. In kind it is ADME, organism-based. A digest of the protocol:
as §3

Active and inactive are the calls of the source. No cut-off for these calls is given here. Where only a bound is given, the exact number is not on record here.

T1 sequence (P27487 whole entry): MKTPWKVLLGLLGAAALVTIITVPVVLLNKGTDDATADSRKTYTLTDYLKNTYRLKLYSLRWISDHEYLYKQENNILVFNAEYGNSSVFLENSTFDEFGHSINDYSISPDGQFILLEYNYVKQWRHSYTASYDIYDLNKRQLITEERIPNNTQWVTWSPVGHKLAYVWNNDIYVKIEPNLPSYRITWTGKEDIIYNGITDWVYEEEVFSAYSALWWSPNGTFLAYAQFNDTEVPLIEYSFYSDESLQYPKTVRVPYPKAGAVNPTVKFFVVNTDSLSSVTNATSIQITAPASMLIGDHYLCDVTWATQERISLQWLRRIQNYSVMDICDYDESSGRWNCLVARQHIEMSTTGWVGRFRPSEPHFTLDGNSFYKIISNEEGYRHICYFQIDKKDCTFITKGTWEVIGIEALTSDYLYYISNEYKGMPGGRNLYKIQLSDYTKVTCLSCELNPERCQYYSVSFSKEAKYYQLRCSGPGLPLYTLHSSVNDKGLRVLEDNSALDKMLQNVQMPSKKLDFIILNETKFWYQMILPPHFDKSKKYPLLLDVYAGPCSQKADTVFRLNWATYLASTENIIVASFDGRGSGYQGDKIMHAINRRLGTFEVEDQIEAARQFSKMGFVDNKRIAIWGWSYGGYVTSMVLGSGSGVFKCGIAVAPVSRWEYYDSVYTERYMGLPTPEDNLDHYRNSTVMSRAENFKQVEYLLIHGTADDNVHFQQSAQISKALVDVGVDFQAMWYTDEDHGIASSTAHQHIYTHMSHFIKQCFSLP
T2 sequence (P27487 whole entry): as above

In the case of `Cc1cn(C2OC(CO[Si](C)(C)C(C)(C)C)C3(OS(=O)(=O)C=C3N)C2O[Si](C)(C)C(C)(C)C)c(=O)n(CCCNC(=O)[C@@H]2CCCN2C(=O)[C@@H](NC(=O)OCc2ccccc2)C(C)C)c1=O` (some centres undefined), the Activity entry is “Not Active” at Dipeptidyl peptidase 4 [1], 0% at Dipeptidyl peptidase 4 [2], 0% at Dipeptidyl peptidase 4 [3] and 0% at Dipeptidyl peptidase 4 [4].

As to `CC[C@H](C)[C@H](N)C(=O)N1CCCC1`, the Inhibition in the data set filed under Bos taurus [5] and in the data set listed under Homo sapiens [6] was above 80% in each case.

In the case of `CC[C@H](C)[C@H](N)C(=O)N1CCC[C@H]1C(=O)N[C@H](C(=O)O)[C@@H](C)CC` [DIPROTIN A], the Inhibition in the data set filed under Bos taurus [5] and in the data set listed under Homo sapiens [6] was above 80% throughout.

Regarding `Cc1cn(C2OC(CO[Si](C)(C)C(C)(C)C)C3(OS(=O)(=O)C=C3N)C2O[Si](C)(C)C(C)(C)C)c(=O)n(CCCNC(=O)[C@@H]2CCCN2C(=O)[C@@H](N)Cc2ccc(O)cc2)c1=O` (some centres undefined), the Activity at Dipeptidyl peptidase 4 [2] amounted to 43%; on Dipeptidyl peptidase 4 [3], 79%; at Dipeptidyl peptidase 4 [4], 66%. Moreover, the result in the data set with CCRF-CEM [7] and in the data set with MT4 [8] was inactive. The IC50 in data set [9] was 8.1 µM. The EC50 in the data set on MT4 [10] stood at 0.14 µM; in the data set with CCRF-CEM [11], 0.15 µM. For the same compound, the figures for the CC50 in the data set with CCRF-CEM [12] and in the data set on MT4 [13] were 10 µM and 11 µM, respectively.

Turning to `Cc1cn(C2OC(CO[Si](C)(C)C(C)(C)C)C3(OS(=O)(=O)C=C3N)C2O[Si](C)(C)C(C)(C)C)c(=O)n(CCCNC(=O)[C@@H]2CCCN2C(=O)[C@@H](N)C(C)C)c1=O` (some centres undefined), the Activity turned out to be 37% on Dipeptidyl peptidase 4 [2]; 50% in the data set listed under Homo sapiens [15]; 61% on Dipeptidyl peptidase 4 [3]; 20% in the data set listed under Bos taurus [17]; 62% at Dipeptidyl peptidase 4 [4]; 50% in the data set listed under Bos taurus [18]. Moreover, in the data set listed under Homo sapiens [19], the Activity was 30%. Further, the outcome with CCRF-CEM [7] and in the data set on MT4 [8] was inactive. In data set [14], testing at 20 µM gave an inhibition of 50%. For the same compound, the IC50 in data set [9] stood at 6.6 µM. In addition, testing at 100 µM in data set [16] gave an inhibition of 70%. Moreover, the EC50 with MT4 [10] amounted to 0.3 µM; with CCRF-CEM [11], 0.13 µM. For the same compound, the CC50 was determined as 10 µM in the data set on CCRF-CEM [12] and 11 µM with MT4 [13].

In the case of `Cc1cn(C2OC(CO[Si](C)(C)C(C)(C)C)C3(OS(=O)(=O)C=C3N)C2O[Si](C)(C)C(C)(C)C)c(=O)n(CCCNC(=O)[C@@H]2CCCN2C(=O)CN)c1=O` (some centres undefined), the figures for the Activity at Dipeptidyl peptidase 4 [2], at Dipeptidyl peptidase 4 [3] and at Dipeptidyl peptidase 4 [4] were 5%, 58% and 20%, respectively. Also, the outcome in the data set with CCRF-CEM [7] and in the data set on MT4 [8] was inactive. Besides, the IC50 in data set [9] was determined as 13 µM. In addition, the EC50 in the data set on MT4 [10] amounted to 0.39 µM; with CCRF-CEM [11] it was 0.2 µM. In addition, the CC50 with CCRF-CEM [12] was found to be 51 µM; with MT4 [13], 13 µM.

Turning to `Cc1cn(C2OC(CO[Si](C)(C)C(C)(C)C)C3(OS(=O)(=O)C=C3N)C2O[Si](C)(C)C(C)(C)C)c(=O)n(CCCNC(=O)[C@H]2CCCN2C(=O)[C@@H](N)C(C)C)c1=O` (some centres undefined), the Activity is recorded as 0% on Dipeptidyl peptidase 4 [2], 4.2% on Dipeptidyl peptidase 4 [3] and 2.2% on Dipeptidyl peptidase 4 [4]. Moreover, the result in the data set on CCRF-CEM [7] and in the data set on MT4 [8] was inactive. The IC50 in data set [9] turned out to be 22 µM. In addition, the figures for the concentration for a half-maximal effect (EC50) in the data set on MT4 [10] and with CCRF-CEM [11] were 0.49 µM and 0.09 µM, respectively. The CC50 in the data set on CCRF-CEM [12] amounted to 11 µM; in the data set on MT4 [13], 22 µM.

With `Cc1cn(C2OC(CO[Si](C)(C)C(C)(C)C)C3(OS(=O)(=O)C=C3N)C2O[Si](C)(C)C(C)(C)C)c(=O)n(CCCNC(=O)[C@@H]2C[C@@H](O)CN2C(=O)[C@@H](N)C(C)C)c1=O` (some centres undefined), the Activity on Dipeptidyl peptidase 4 [2] is recorded as 4.1%; at Dipeptidyl peptidase 4 [3] it was 43%; on Dipeptidyl peptidase 4 [4] it was 18%. For the same compound, the result in the data set with CCRF-CEM [7] and in the data set with MT4 [8] was inactive. Besides, the IC50 in data set [9] amounted to 16 µM. Further, the values for the EC50 with MT4 [10] and in the data set on CCRF-CEM [11] were 0.41 µM and 0.4 µM, respectively. Also, the CC50 came out at 15 µM in the data set on CCRF-CEM [12] and 10 µM in the data set on MT4 [13].

With `Cc1cn(C2OC(CO[Si](C)(C)C(C)(C)C)C3(OS(=O)(=O)C=C3N)C2O[Si](C)(C)C(C)(C)C)c(=O)n(CCCNC(=O)[C@H](CC(C)C)NC(=O)[C@@H](N)C(C)C)c1=O` (some centres undefined), the Activity on Dipeptidyl peptidase 4 [2], at Dipeptidyl peptidase 4 [3] and at Dipeptidyl peptidase 4 [4] was 0% throughout. Besides, the outcome in the data set with CCRF-CEM [7] and in the data set on MT4 [8] was inactive. Also, the IC50 in [9] turned out to be 4.6 µM. Further, the EC50 with MT4 [10] worked out at 0.21 µM; in the data set on CCRF-CEM [11] it was 0.19 µM. For the same compound, the CC50 in the data set on CCRF-CEM [12] came to 11 µM; in the data set on MT4 [13] it was 13 µM.

As to `Cc1cn(C2OC(CO[Si](C)(C)C(C)(C)C)C3(OS(=O)(=O)C=C3N)C2O[Si](C)(C)C(C)(C)C)c(=O)n(CCCNC(=O)[C@H](Cc2ccccc2)NC(=O)[C@@H](N)C(C)C)c1=O` (some centres undefined), the Activity on Dipeptidyl peptidase 4 [2], at Dipeptidyl peptidase 4 [3] and on Dipeptidyl peptidase 4 [4] was 0% in each case. Besides, the outcome in the data set on CCRF-CEM [7] and in the data set with MT4 [8] was inactive. In [9], the IC50 was 6.8 µM. Also, the EC50 in the data set with MT4 [10] was 0.26 µM; in the data set with CCRF-CEM [11] it was 0.09 µM. Besides, the half-maximal cytotoxic concentration (CC50) was determined as 10 µM in the data set with CCRF-CEM [12] and 14 µM in the data set on MT4 [13].

The term Inhibition denotes the drop in the measured response relative to a control, in per cent. The term IC50 denotes the concentration that gives 50% inhibition. By EC50 is commonly meant the midpoint of the concentration-response curve. As a reminder, the CC50 is the concentration that lowers cell viability or growth by half. What is called inhibition is the relative decrease from the control value, in per cent.

The values above are taken from ChEMBL document CHEMBL1146037, “Design and discovery of a novel dipeptidyl-peptidase IV (CD26)-based prodrug approach” (J Med Chem, 2006).
